Like-named read-outs stand apart in the source and are kept apart here.
Key:
[1] = system: N14Y oligomer (biotin-[…]-Tyr); test: SPR binding to immobilized tyrosyl-labeled oligonucleotide; details: dilution series 0.39-50 μM
Tdp1 [2] = target: T1, Tdp1 (Homo sapiens, UniProt Q9NUW8); test: SPR binding to immobilized Tdp1; details: dilution series 0.39-50 μM
Outline: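 Tdp1 (1 μM) was pre-bound for 20 min with 2 μM 3′-phosphate 14-mer oligo in 10 mM Na acetate pH 4.5 to shield active-site amines, then amine-coupled to a CM5 chip (~6000 RU), with a Tdp1-free reference surface. Test compound was injected at 30 μL/min, 25 °C, in 50 mM Tris/HCl pH 7.5, 80 mM KCl, 5% DMSO. Referencing used buffer cycles and a DMSO calibration; NaCl/DMSO regeneration.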

Tdp1 [3] = target: T1, Tdp1; test: Tdp1 gel-based assay with recombinant human Tdp1 and N14Y DNA substrate; format: biochemical; details: for Tdp1 inhibition (in words): highest tested concentration 333 μM

T1 sequence (Q9NUW8 whole entry): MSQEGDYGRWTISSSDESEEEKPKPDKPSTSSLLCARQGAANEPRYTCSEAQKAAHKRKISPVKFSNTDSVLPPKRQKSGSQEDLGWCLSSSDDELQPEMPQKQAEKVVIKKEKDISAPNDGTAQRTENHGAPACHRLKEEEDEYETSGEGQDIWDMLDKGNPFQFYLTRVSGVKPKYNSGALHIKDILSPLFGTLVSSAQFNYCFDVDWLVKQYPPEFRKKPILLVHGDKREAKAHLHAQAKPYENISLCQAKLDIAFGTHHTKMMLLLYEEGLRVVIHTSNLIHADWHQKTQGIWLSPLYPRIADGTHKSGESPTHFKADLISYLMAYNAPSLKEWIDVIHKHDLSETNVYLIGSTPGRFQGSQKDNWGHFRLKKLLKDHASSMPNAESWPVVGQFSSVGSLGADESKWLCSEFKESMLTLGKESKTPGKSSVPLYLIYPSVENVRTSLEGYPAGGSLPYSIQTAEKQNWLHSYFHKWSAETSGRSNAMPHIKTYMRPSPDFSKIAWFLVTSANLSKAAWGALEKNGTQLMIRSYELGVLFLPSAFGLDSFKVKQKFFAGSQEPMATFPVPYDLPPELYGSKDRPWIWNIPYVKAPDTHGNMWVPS

Molecule | Tdp1 inhibition (in words) (Tdp1 [3]) | IC50 (Tdp1 [3]) | further results
O=C1NC(=S)/C(=C/c2ccc(O)c(O)c2O)S1 [Compound 50, (Z)-4-Thioxo-5-(2,3,4-trihydroxybenzylidene)thiazolidin-2-one] | – | – | binding to N14Y oligomer (SPR) [1]: No binding; binding to Tdp1 (SPR) (Tdp1 [2]): concentration-dependent binding
O=C1NC(=S)/C(=C/c2ccc(P(=O)(O)O)cc2)S1 [Compound 74, (Z)-(4-((2-Oxo-4-thioxothiazolidin-5-ylidene)methyl)phenyl)-phosphonic Acid] | – | – | fold improvement in potency over 44 (Tdp1 [3]; Tdp1 IC50 vs compound 44): 7.3 fold
(Z)-5-(2-Bromobenzylidene)-4-thioxothiazolidin-2-one [Compound 62] | – | – | IC50 (Tdp1 [3]; read-out: Tdp1 IC50, recombinant human Tdp1, gel-based assay): 30 ± 12 µM
N#C/C(=C\c1ccc(O)c(O)c1)C(=O)NCc1ccccc1 [Compound 6] | completely inactive | – | –
O=C1/C(=C/c2ccc3[nH]ccc3c2)NC(=S)N1c1ccccc1 [Compound 34, (Z)-5-((1H-Indol-5-yl)methylene)-3-phenyl-2-thioxoimidazolidin-4-one] | – | 111 to 333 µM | –
N#C/C(=C\c1ccc(O)c(O)c1)C(=O)O [Compound 4] | completely inactive | – | –
N#C/C(=C\c1ccc(O)c(O)c1)C(N)=O [Compound 5] | completely inactive | – | –
N#CC(C#N)=Cc1cc(O)c(O)c(O)c1 [Compound 7] | completely inactive | – | –

Further lines, with some results ahead:

Tdp1 inhibition (in words) (Tdp1 [3]) | IC50 (Tdp1 [3]) | Molecule | further results
– | 111 to 333 µM | O=C1NC(=O)/C(=C/c2ccc(O)c(O)c2)S1 [Compound 39, (Z)-5-(3,4-Dihydroxybenzylidene)thiazolidine-2,4-dione] | –
– | 111 to 333 µM | O=C1NC(=S)N(Cc2ccccc2)/C1=C\c1ccc(F)cc1 [Compound 37, (Z)-1-Benzyl-5-(4-fluorobenzylidene)-2-thioxoimidazolidin-4-one] | –

Source: PMC7479925 (Journal of medicinal chemistry, 2012)
